The record followed here is ChEMBL document CHEMBL3045139, “N'-Nitro-2-hydrocarbylidenehydrazinecarboximidamides: design, synthesis, crystal structure, insecticidal activity, and structure-activity relationships” (2012).

In brackets after ≈: the same amount, converted by molar mass. Activity calls are given as the source filed them. No cut-off for these calls is given here.

In one assay the test system is Brevicoryne brassicae. Briefly: Insecticidal activity against Brevicoryne brassicae (cabbage aphids) measured in field test. The format is functional, organism-based. An outline of the steps:
(§1)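 Field trials against aphids in northern, middle and southern China used 10% WP and 20% SC formulations. The design was a randomized complete block with five treatments, applied with a hand sprayer. Untreated cabbage or rice served as the control, and imidacloprid 10% WP was the reference.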

The test system of assay [1] is Myzus persicae. Briefly: Insecticidal activity against Myzus persicae (green peach aphid) at 25 degC. The assay is classed as functional. Particulars: read-out: LD50 (the source's name).
The subject of assay [2] is Myzus persicae. Briefly: Insecticidal activity against Myzus persicae (green peach aphid) measured in field test. The format is functional, organism-based. An outline of the steps: as §1

As to `CC(C)/C=N/N(Cc1ccc(Cl)nc1)/C(N)=N/[N+](=O)[O-]`, the outcome in the assay on Brevicoryne brassicae and in the assay with Myzus persicae [2] was Active. For the same compound, in the assay with Myzus persicae [1], the LC50 amounted to 92.5 µg/mL (≈ 310 µM).

In the case of `CCN(/N=C/c1ccc(C)cc1)/C(N)=N/[N+](=O)[O-]`, the result with Brevicoryne brassicae and in the assay on Myzus persicae [2] was Active. Also, the LC50 with Myzus persicae [1] worked out at 1020 µg/mL (≈ 4110 µM).

On to `CCCCCC/C=N/N(Cc1ccc(Cl)nc1)/C(N)=N/[N+](=O)[O-]`, for which the result in the assay on Brevicoryne brassicae and with Myzus persicae [2] was Active. Moreover, in the assay on Myzus persicae [1], the LC50 came to 25.5 µg/mL (≈ 74.7 µM).

As to `O=[N+]([O-])/N=C1\NCCN1Cc1ccc(Cl)nc1` [IMIDACLOPRID], the result in the assay with Brevicoryne brassicae and with Myzus persicae [2] was Active. Besides, the LC50 in the assay on Myzus persicae [1] stood at 24.2 µg/mL (≈ 94.7 µM).

Consider `CCCCN(/N=C/c1cccc(OC)c1)/C(N)=N/[N+](=O)[O-]`, for which the outcome in the assay on Brevicoryne brassicae and in the assay on Myzus persicae [2] was Active. Moreover, the LC50 in the assay with Myzus persicae [1] turned out to be 1800 µg/mL (≈ 6130 µM).

On to `C=CCN(/N=C/c1ccccc1Cl)/C(N)=N/[N+](=O)[O-]`, for which the outcome in the assay with Brevicoryne brassicae and in the assay on Myzus persicae [2] was Active. Also, the LC50 in the assay with Myzus persicae [1] was 362 µg/mL (≈ 1290 µM).

`CCCCN(/N=C/c1ccc(C)cc1)/C(N)=N/[N+](=O)[O-]`: the result with Brevicoryne brassicae and in the assay with Myzus persicae [2] was Active. In addition, the LC50 in the assay on Myzus persicae [1] was 1080 µg/mL (≈ 3880 µM).

Turning to `CCC/C=N/N(Cc1ccc(Cl)nc1)/C(N)=N/[N+](=O)[O-]`, the result in the assay with Brevicoryne brassicae and in the assay on Myzus persicae [2] was Active. In addition, the LC50 with Myzus persicae [1] turned out to be 21 µg/mL (≈ 70.3 µM).

For the compound `N/C(=N\[N+](=O)[O-])N(Cc1ccc(Cl)nc1)/N=C/c1ccco1`, the outcome in the assay on Brevicoryne brassicae and in the assay on Myzus persicae [2] was Active. Besides, in the assay with Myzus persicae [1], the LC50 was 345 µg/mL (≈ 1070 µM).

Regarding `COc1ccc(/C=N/N(Cc2ccccc2)/C(N)=N/[N+](=O)[O-])cc1`, the outcome in the assay with Brevicoryne brassicae and in the assay on Myzus persicae [2] was Active. Besides, in the assay with Myzus persicae [1], the LC50 came out at 3840 µg/mL (≈ 11700 µM).

On to `C=CCN(/N=C/c1ccc(C)cc1)/C(N)=N/[N+](=O)[O-]`, for which the outcome with Brevicoryne brassicae and with Myzus persicae [2] was Active. Further, the LC50 with Myzus persicae [1] was determined as 744 µg/mL (≈ 2850 µM).

`CC/C=N/N(CCC)/C(N)=N/[N+](=O)[O-]`: the outcome in the assay with Brevicoryne brassicae and in the assay with Myzus persicae [2] was Active. The LC50 in the assay on Myzus persicae [1] is 283 µg/mL (≈ 1410 µM).

`C=C/C=N/N(CCCC)/C(N)=N/[N+](=O)[O-]`: the outcome in the assay with Brevicoryne brassicae and with Myzus persicae [2] was Active. Further, the LC50 with Myzus persicae [1] is 328 µg/mL (≈ 1540 µM).

As to `N/C(=N\[N+](=O)[O-])N(Cc1ccc(Cl)nc1)/N=C/c1ccccc1[N+](=O)[O-]`, the outcome with Brevicoryne brassicae and in the assay on Myzus persicae [2] was Active. The LC50 with Myzus persicae [1] stood at 357 µg/mL (≈ 946 µM).

For the compound `N/C(=N\[N+](=O)[O-])N(Cc1ccc(Cl)nc1)/N=C/c1ccc(F)cc1`, the result in the assay with Brevicoryne brassicae and in the assay on Myzus persicae [2] was Active. Also, in the assay on Myzus persicae [1], the LC50 was found to be 1450 µg/mL (≈ 4130 µM).

For the compound `CCC/C=N/N(CCCC)/C(N)=N/[N+](=O)[O-]`, the outcome with Brevicoryne brassicae and in the assay on Myzus persicae [2] was Active. The LC50 in the assay with Myzus persicae [1] turned out to be 367 µg/mL (≈ 1600 µM).

With `CC/C=N/N(CC)/C(N)=N/[N+](=O)[O-]`, the outcome with Brevicoryne brassicae and with Myzus persicae [2] was Active. Moreover, in the assay with Myzus persicae [1], the LC50 was determined as 523 µg/mL (≈ 2790 µM).

As for `CCCC/C=N/N(Cc1ccc(Cl)nc1)/C(N)=N/[N+](=O)[O-]` [GUADIPYR], the outcome with Brevicoryne brassicae and with Myzus persicae [2] was Active. For the same compound, the LC50 in the assay on Myzus persicae [1] was determined as 25.3 µg/mL (≈ 81 µM).

Regarding `C=CCN(/N=C/CCCC)/C(N)=N/[N+](=O)[O-]`, the outcome in the assay on Brevicoryne brassicae and in the assay on Myzus persicae [2] was Active. The LC50 in the assay with Myzus persicae [1] is 400 µg/mL (≈ 1760 µM).

With `CCCCN(/N=C/c1ccccc1)/C(N)=N/[N+](=O)[O-]`, the outcome in the assay with Brevicoryne brassicae and in the assay with Myzus persicae [2] was Active. Also, the LC50 with Myzus persicae [1] was 1800 µg/mL (≈ 6820 µM).
